Screening results as filed in PubChem BioAssay.
In the library only some 3.2% were active in any assay of this set; here they are far more common.
MEKK2 WT-MEK5 – raises or lowers MEK5 binding to wildtype human MEKK2 PB1 domain. binding response (% of control), % at 10 µM. bead flow cytometry, Alexa488-MEK5 binding to MEKK2 WT; actives lie on both sides. Q9Y2U5. 290,000 compounds, 1.1% hits; in the data active = binding response below about 67% or above about 130%
Apaf1 inhib – inhibitors of human Apaf-1 apoptosome; reconstituted apoptosome caspase-3 activity, DEVD-Rh110 fluorescence; inhibition, % at 20 µM; 330,000 compounds, 0.71% hits; active = inhibition of at least 40% at 20 µM;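 also: plate controls were DMSO wells for no effect and DEVD-CHO caspase inhibitor wells for full effect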
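System: Apoptosome proteins | Medium: Hepes pH 7.5 with detergent and BSA | Also added: Cytochrome c trigger plus (Z-DEVD)2-Rh110 caspase-3 substrate | Incubation: 30 min compound preincubation, 50 min activation, room temperature | Detection: Rhodamine 110 fluorescence at Ex 480/Em 540 nm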
Pemphigus Ab inh – human desmoglein-3 autoantibody binding inhibition. binding (percent of control), % at 10 µM. DSG3-coupled beads, scFv-anti-DSG3-GFP binding, flow cytometry; stronger effect = lower value. P32926. 310,000 compounds, 0.48% hits;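 active = binding more than 3 SD below its plate's average and above zero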;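 also: hits lower antibody fragment binding to DSG3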
UBC13 inh – blocks human UBC13 polyubiquitin chain formation. P61088. TR-FRET. 330,000 compounds, 0.47% hits. inhibition, % at 20 µM; in the data active = inhibition above about 45%, passing the limit was not always enough
MEKK3 PB1 HTS – raises or lowers MEK5 binding to the human MEKK3 PB1 domain. Q99759. bead-based flow cytometry, Alexa488-MEK5 binding to MEKK3; actives lie on both sides; 0 = blocked by unlabeled MEK5, 100 = vehicle. binding response (% of control), % at 10 µM. 290,000 compounds, 1.4% hits;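 active = binding response more than 3 SD above or below the average of its plate-row segment, actives on both sides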;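 also: Alexa488 bead fluorescence after subtracting the streptavidin-only scavenger bead signal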
MEKK2 mut-MEK5 – signal of MEK5 binding to mutant human MEKK2 PB1 domain; percent response, % at 10 µM; 290,000 compounds, 0.35% hits; bead flow cytometry, Alexa488-MEK5 binding to MEKK2 mutant; in the data active = percent response above about 24%, passing the limit was not always enough
MEKK2wt confirm – raises or lowers MEK5 binding to wildtype human MEKK2, retest; bead flow cytometry, Alexa488-MEK5 binding to MEKK2 WT; actives lie on both sides; binding response (% of control), % at 10 µM; shares compounds with MEKK3 PB1 HTS; 5,900 compounds, 2.4% hits; in the data active = binding response below about 16% or above about 210%; inactive = in between
MEKK2mut confirm – signal of MEK5 binding to mutant human MEKK2, retest | AID 1893 | shares compounds with MEKK3 PB1 HTS | percent response, % at 10 µM | 5,900 compounds, 2% hits | bead flow cytometry, Alexa488-MEK5 binding to MEKK2 mutant; in the data active = percent response mostly above about 71%, no sharp cut-off; inactive = mostly below about 38%;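 also: higher means compound restores mutant binding toward wildtype level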
MEKK3 confirm – confirmation of inhibitors of MEK5 binding to human MEKK3; shares compounds with MEKK3 PB1 HTS; bead flow cytometry, Alexa488-MEK5 binding to MEKK3; stronger effect = lower value; binding response (% of control), % at 10 µM; 5,900 compounds, 1.8% hits; AID 1894;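 active = binding response below 72% of control, or above a set upper limit, though filed actives all read lower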;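 also: 100% = DMSO only wells and 0% = binding blocked by excess unlabeled MEK5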
Numbers without * were called inactive; . = no result shown; [ ] = another dose, or the depositor's remark.

SMILES	MEKK2 WT-MEK5	Apaf1 inhib	Pemphigus Ab inh	UBC13 inh	MEKK3 PB1 HTS	MEKK2 mut-MEK5	MEKK2wt confirm	MEKK2mut confirm	MEKK3 confirm
c1ccc(CCCCc2ccccn2)cc1	.	.	117	.	.	.	.	.	.
CCN(CC)c1ccc(C=Nc2ccc(OC)c(S(=O)(=O)N3CCOCC3)c2)c(O)c1	.	8	95	8	.	.	.	.	.
O=C(NCCC1=CCCCC1)C1CCN(S(=O)(=O)N2CCCC2)CC1	104	-3	106	-4	105	1	.	.	.
OCCN1CN=C(Nc2nc3ccccc3s2)NC1	102	-14	103	13	101	1	.	.	.
CCOC(=O)C1=C(C)NC2=C(C(=O)CCC2)C1c1coc2ccccc2c1=O (stereo unspecified)	91	-21	100	-4	91	-4	.	.	.
CC(=O)c1cccc(CN2CCC(C(=O)Nc3ccc(-c4cccc(C)c4)cc3)CC2)c1	176*	29	112	17	107	19	153	50	105
COc1ccc(-c2nsc(SCC(=O)NCC3CCCO3)n2)cc1 (stereo unspecified)	81	-11	78	10	73*[inhibitor]	-3	100	1	101
Cc1nn(C)cc1CN(C)C(=O)C1CCC(=O)N(CCc2cccc(F)c2)C1 (stereo unspecified)	.	.	101	.	.	.	.	.	.
CCN(CC)S(=O)(=O)c1ccc(NC(=S)NC(=O)CC(C)C)cc1	100	15	.	-8	105	-3	.	.	.
CCN(CC)c1ccc(-n2c(O)c(C=C3N=c4ccccc4=N3)sc2=S)cc1	99	-7	97	-35	153*	0	97	5	105
COC(=O)c1c(NC(=O)/C=C/c2ccco2)sc2c1CCC2	104	8	.	-7	134*	2	96	-4	100
Cc1ccc2c(c1)[nH]c1c(N3CCN(Cc4ccccc4)CC3)ncnc12	158*	1	122	11	109	18	119	13	106
O=C(NCCNCc1cccc(Cl)c1)c1ccco1	.	.	105	.	.	.	.	.	.
O=c1cc(-c2ccc(F)cc2)oc2ccccc12	2.0*[inhibitor]	-4	97	-3	2.0*[inhibitor]	2	99	6	104
CCN(CC)CCNc1nc2cc(OC)c(OC)cc2c2nc(-c3ccccc3)nn12	143*	18	109	45	108	10	111	3	95
CCOC(=O)/C(=N/Nc1ccccc1)Sc1nnnn1-c1ccc(C)cc1	105	4	101	-2	129*	4	100	-2	97
CC1=Nc2cccc3cccc(c23)N1	104	13	100	-37	97	2	.	.	.
O=C(/C(=N\Nc1ccc(Br)cc1)Sc1nnnn1-c1ccccc1)c1ccccc1	104	15	108	-15	130*	-1	107	-2	104
Cc1cc2cc(CN(CCN(C)C)C(=S)NCc3ccco3)c(=O)[nH]c2cc1C	160*	14	108	10	84	8	118	8	103
CCN1CCN(C(CNS(=O)(=O)c2ccc(C)cc2)c2cccnc2)CC1 (stereo unspecified)	106	8	107	5	99	2	.	.	.
COc1ccc(S(=O)(=O)N2CC(C(=O)O)Oc3ccc(Cl)cc32)cc1 (stereo unspecified)	131	6	139	-5	90	36*	98	-3	102
O=c1[nH]c(Nc2ccc3c(c2)OCCO3)nnc1Cc1ccc(Cl)cc1	106	23	108	-3	129*	3	94	-8	97
COc1cccc(/C=N/NC(=O)CCc2c(C)n[nH]c2C)c1O	97	-9	101	12	99	11	.	.	.
Cc1ccnc(N=O)c1	.	6	101	.	.	.	.	.	.
Cc1[nH]c2ccc(C(=O)NCCCN3CCCCC3)cc2c1C	132	1	116	15	100	11	.	.	.
SMILES	MEKK2 WT-MEK5	Apaf1 inhib	Pemphigus Ab inh	UBC13 inh	MEKK3 PB1 HTS	MEKK2 mut-MEK5	MEKK2wt confirm	MEKK2mut confirm	MEKK3 confirm
COC(=O)/C(=C/c1ccc2c(c1)c1ccccc1n2C)NC(=O)c1ccccc1	99	-6	96	2	73*[inhibitor]	-1	105	-1	105
O=C(c1cc(COc2c(F)cccc2F)on1)N1CCC(c2ccccc2Cl)C1 (stereo unspecified)	51	10	104	0	49*[inhibitor]	-35	96	-5	100
CC(C)NC(=O)NNC(=O)c1nn(-c2ccc(F)cc2)ccc1=O	98	-7	111	33	103	0	.	.	.
CCc1cccc(NC(=S)N(CCOC)C2CCN(C(C)=O)CC2)c1	118	5	101	11	123*	34*	110	11	110
CN(CCC#N)C(=O)COC(=O)c1ccc2c(=O)n3c(nc2c1)CCC3	111	-3	104	6	128*	0	98	-1	99
C/C(=N\NC(=S)Nc1cccc(C)c1)c1ccco1	9.0*[inhibitor]	-1	98	6	7.0*[inhibitor]	-18	106	5	105
Cc1csc(-c2cnn(-c3ccccc3)c2NC(=O)c2ccccc2)n1	1.0*[inhibitor]	9	101	0	1.0*[inhibitor]	-21	103	2	105
O=C(CCNC(=O)OCc1ccccc1)NC1CCCCC1	105	2	106	-8	135*	3	94	3	100
O=C(NCc1ccco1)c1ccc(Cn2c(=O)c3ccccc3n(Cc3ccc(Cl)cc3)c2=O)cc1	122	21	99	-12	133*	8	108	3	105
CN(CCOc1ccc(Cl)cc1)C(=O)CN1C(=O)NC2(CCCCC2)C1=O	.	-3	103	3	.	.	.	.	.
O=C(Cn1cnc2ccccc2c1=O)N1CCN(c2ccccc2)CC1	104	-4	.	6	122*	6	102	1	103
COc1ccc(-c2csc3ncnc(N4CCN(S(=O)(=O)c5cccs5)CC4)c23)cc1	.	18	101	2	.	.	.	.	.
COCC1CCN(C(=O)c2cc(COc3ccc(OC)c4ccccc34)on2)C1 (stereo unspecified)	92	28	108	-4	91	-9	.	.	.
